Assay results as given in ChEMBL document CHEMBL1141109, “Synthesis of an estrogen receptor beta-selective radioligand: 5-[18F]fluoro-(2R,3S)-2,3-bis(4-hydroxyphenyl)pentanenitrile and comparison of in vivo distribution with 16alpha-[18F]fluoro-17beta-estradiol” (J Med Chem, 2005).
Values belong to the compound of their own block, whether it stands above or below them.

Columns and labels:
[1] = Biodistribution of [18F]-FES in alpha estrogen receptor knock out mouse thymus after 30 min; (n=3); type: ADME, organism-based; conditions: in vivo, 0.5 h
Procedure, shortened: (§1)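 Female αERKO mice rested 48 h after shipping and fed estrogen-free chow. Estrous stage was checked by daily vaginal smears, and mice were used in diestrus. Each received 13 µCi [18F]FES in 100 µL 10% ethanol/saline. Animals were sacrificed at 30 min, 1 h or 2 h (n = 3 each). Tissue uptake is reported as %ID/g ± SD.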

[2] = Biodistribution of [18F]-FES in alpha estrogen receptor knock out mouse brain after 2 h; (n=3); type: ADME, organism-based; conditions: in vivo
Procedure, shortened: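 αERKO mice staged in diestrus by vaginal smear after rest on estrogen-free chow. Injected with 13 µCi [18F]FES in 100 µL of 10% ethanol/saline and killed at 30 min, 1 h or 2 h (n=3 each). Tissues weighed and gamma-counted, reported as %ID/g ± SD.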

[3] = Biodistribution of [18F]FES in alpha estrogen receptor knock out mouse heart after 1 h; (n=3); type: ADME, organism-based; conditions: in vivo; procedure, shortened: as §1
[4] = Biodistribution of [18F]FES in beta estrogen receptor knock out mouse muscle after 1 h; (n=3); type: ADME, organism-based, Muscle tissue; conditions: in vivo
[5] = Biodistribution of [18F]FES in alpha estrogen receptor knock out mouse fat after 2 h; (n=3); type: ADME, organism-based, Adipose tissue; conditions: in vivo
Procedure, shortened: (§2)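 Female αERKO mice were rested 48 h after shipping and fed estrogen-free chow. They were staged by daily vaginal smears and studied in diestrus. Each received 13 µCi [18F]FES in 100 µL 10% ethanol/saline and was sacrificed at 30 min, 1 h or 2 h (n = 3 per time). Tissue uptake is given as %ID/g ± SD.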

[6] = Biodistribution of [18F]FES in beta estrogen receptor knock out mouse bone after 1 h; (n=3); type: ADME, organism-based, Bone element; conditions: in vivo
[7] = Biodistribution of [18F]FES in beta estrogen receptor knock out mouse lung after 1 h; (n=3); type: ADME, organism-based; conditions: in vivo
[8] = Biodistribution of [18F]FES in alpha estrogen receptor knock out mouse spleen after 1 h; (n=3); type: ADME, organism-based; conditions: in vivo
[9] = Biodistribution of [18F]FES in alpha estrogen receptor knock out mouse thymus after 2 h; (n=3); type: ADME, organism-based; conditions: in vivo
[10] = Biodistribution of [18F]FES in alpha estrogen receptor knock out mouse heart after 30 min; (n=3); type: ADME, organism-based; conditions: in vivo, 0.5 h; procedure, shortened: as §2
[11] = Biodistribution of [18F]FES in beta estrogen receptor knock out mouse spleen after 30 min; (n=3); type: ADME, organism-based; conditions: in vivo, 0.5 h
[12] = Biodistribution of [18F]FEDPN in alpha estrogen receptor knock out mouse liver after 30 min; (n=3); type: ADME, organism-based; conditions: in vivo, 0.5 h
Procedure, shortened: (§3)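 ERKO female mice (αERKO or βERKO), rested 48 h after shipping, placed on estrogen-free chow, and staged by daily vaginal smears. Injected in a nonestrous stage with 11 µCi [18F]FEDPN in 130 µL of 10% ethanol/saline. Killed at 30 min, 1 h or 2 h. Organs counted and reported as %ID/g ± SD, three animals per point.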

[13] = Biodistribution of [18F]FEDPN in beta estrogen receptor knock out mouse kidney after 30 min; (n=3); type: ADME, organism-based; conditions: in vivo, 0.5 h
Procedure, shortened: (§4)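 αERKO and βERKO mice, staged by daily vaginal smears and kept on estrogen-free chow, were studied in a nonestrous stage. Each mouse received 11 μCi of tracer in 130 μL of 10% ethanol/saline. Mice were killed at 30 min, 1 h or 2 h (n = 3 each). Organs were removed, blotted, weighed and gamma-counted against an injectate standard. Uptake is given as %ID/g ± SD.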

[14] = Biodistribution of [18F]FEDPN in beta estrogen receptor knock out mouse ovaries after 30 min; (n=3); type: ADME, organism-based, Female gonad; conditions: in vivo, 0.5 h; procedure, shortened: as §4
[15] = Biodistribution of [18F]FEDPN in beta estrogen receptor knock out mouse thymus after 1 h; (n=3); type: ADME, organism-based; conditions: in vivo; procedure, shortened: as §4
[16] = Biodistribution of [18F]FEDPN in beta estrogen receptor knock out mouse thymus after 2 h; (n=3); type: ADME, organism-based; conditions: in vivo; procedure, shortened: as §4
[17] = Biodistribution of [18F]FEDPN in alpha estrogen receptor knock out mouse fat after 1 h; (n=3); type: ADME, organism-based, Adipose tissue; conditions: in vivo; procedure, shortened: as §3
[18] = Biodistribution of [18F]FEDPN in beta estrogen receptor knock out mouse lung after 2 h; (n=3); type: ADME, organism-based; conditions: in vivo; procedure, shortened: as §4
[19] = Biodistribution of [18F]FEDPN in alpha estrogen receptor knock out mouse bone after 1 h; (n=3); type: ADME, organism-based, Bone element; conditions: in vivo; procedure, shortened: as §3
[20] = Biodistribution of [18F]FEDPN in alpha estrogen receptor knock out mouse lung after 2 h; (n=3); type: ADME, organism-based; conditions: in vivo; procedure, shortened: as §4
[21] = Biodistribution of [18F]FEDPN in rat liver after 1 h when given in tail vein; (n=5); type: ADME, organism-based; conditions: in vivo, iv
Procedure, shortened: (§5)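 Immature female Sprague–Dawley rats (<25 days old) under isoflurane/O2 got 20 µCi tracer in 150 µL 20% ethanol/saline by tail vein. […] Rats were killed at 30 min, 1 h or 2 h. Organs were blotted, weighed and gamma-counted against an injectate standard. Data are %ID/g ± SD, five rats per point.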

[22] = Biodistribution of [18F]FEDPN in rat lung after 1 h when given in tail vein; (n=5); type: ADME, organism-based; conditions: in vivo, iv; procedure, shortened: as §5
[23] = Biodistribution of [18F]FEDPN in rat muscle after 1 h when given in tail vein; (n=5); type: ADME, organism-based, Muscle tissue; conditions: in vivo, iv; procedure, shortened: as §5
[24] = Biodistribution of [18F]-FEDPN in rat muscle after 2 hr when given in tail vein; (n=5); type: ADME, organism-based, Muscle tissue; conditions: in vivo, iv
Procedure, shortened: (§6)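 Immature female Sprague–Dawley rats (<25 days old) anesthetized with isoflurane/O2. Given 20 µCi tracer by tail vein in 150 µL of 20% ethanol/saline. […] Killed at 30 min, 1 h or 2 h. Blood and organs blotted, weighed and gamma-counted against a standard dilution of the injectate. Reported as %ID/g ± SD, n=5.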

[25] = Biodistribution of [18F]-FEDPN in rat uterus after 1 hr when given in tail vein; (n=5); type: ADME, organism-based; conditions: in vivo, iv; procedure, shortened: as §6
[26] = Biodistribution of [18F]FEDPN in rat kidney after 30 min when given in tail vein; (n=5); type: ADME, organism-based; conditions: in vivo, iv, 0.5 h; procedure, shortened: as §5
[27] = Biodistribution of [18F]FEDPN in rat uterus after 30 min when given in tail vein; (n=5); type: ADME, organism-based; conditions: in vivo, iv, 0.5 h; procedure, shortened: as §5
[28] = Biodistribution of [18F]FEDPN in rat ovaries after 30 min when given in tail vein; (n=5); type: ADME, organism-based, Female gonad; conditions: in vivo, iv, 0.5 h; procedure, shortened: as §5
[29] = Biodistribution of [18F]FEDPN in rat liver after 1 h block when given in tail vein; (n=5); type: ADME, organism-based; conditions: in vivo, iv; procedure, shortened: as §5
[30] = Biodistribution of [18F]FEDPN in rat thymus after 1 h block when given in tail vein; (n=5); type: ADME, organism-based; conditions: in vivo, iv; procedure, shortened: as §5
[31] = Biodistribution of [18F]FEDPN in beta estrogen receptor knock out mouse fat after 30 min; (n=3); type: ADME, organism-based, Adipose tissue; conditions: in vivo, 0.5 h; procedure, shortened: as §4
[32] = Biodistribution of [18F]FEDPN in beta estrogen receptor knock out mouse muscle after 1 h; (n=3); type: ADME, organism-based, Muscle tissue; conditions: in vivo; procedure, shortened: as §4
[33] = Biodistribution of [18F]FEDPN in beta estrogen receptor knock out mouse muscle after 2 h; (n=3); type: ADME, organism-based, Muscle tissue; conditions: in vivo; procedure, shortened: as §4
[34] = Biodistribution of [18F]FEDPN in alpha estrogen receptor knock out mouse uterus after 2 h; (n=3); type: ADME, organism-based; conditions: in vivo; procedure, shortened: as §4
[35] = Biodistribution of [18F]-FEDPN in alpha estrogen receptor knock out mouse ovaries after 1 h; (n=3); type: ADME, organism-based, Female gonad; conditions: in vivo; procedure, shortened: as §3
[36] = Biodistribution of [18F]FEDPN in alpha estrogen receptor knock out mouse kidney after 2 h; (n=3); type: ADME, organism-based; conditions: in vivo; procedure, shortened: as §3

Biodistribution [1]: 0.68 %ID/g
Biodistribution [2]: 0.03 %ID/g
Biodistribution [3]: 0.15 %ID/g
Biodistribution [4]: 1.29 %ID/g
Biodistribution [5]: 0.09 %ID/g
Biodistribution [6]: 1.08 %ID/g
Biodistribution [7]: 1.48 %ID/g
Biodistribution [8]: 0.19 %ID/g
Biodistribution [9]: 0.1 %ID/g
Biodistribution [10]: 0.62 %ID/g
Biodistribution [11]: 1.4 %ID/g
SMILES: C[C@]12CC[C@@H]3c4ccc(O)cc4CC[C@H]3[C@@H]1C[C@@H](F)[C@@H]2O [FLUOROESTRADIOL]

Biodistribution [12]: 3.7 %ID/g
Biodistribution [13]: 4.83 %ID/g
Biodistribution [14]: 1.4 %ID/g
Biodistribution [15]: 0.25 %ID/g
Biodistribution [16]: 0.11 %ID/g
Biodistribution [17]: 0.27 %ID/g
Biodistribution [18]: 0.44 %ID/g
Biodistribution [19]: 4.13 %ID/g
Biodistribution [20]: 0.75 %ID/g
Biodistribution [21]: 1.51 %ID/g
Biodistribution [22]: 0.44 %ID/g
Biodistribution [23]: 0.22 %ID/g
Biodistribution [24]: 0.09 %ID/g
Biodistribution [25]: 0.74 %ID/g
Biodistribution [26]: 2 %ID/g
Biodistribution [27]: 0.95 %ID/g
Biodistribution [28]: 0.93 %ID/g
Biodistribution [29]: 0.76 %ID/g
Biodistribution [30]: 0.16 %ID/g
Biodistribution [31]: 0.89 %ID/g
Biodistribution [32]: 0.75 %ID/g
Biodistribution [33]: 0.27 %ID/g
Biodistribution [34]: 0.24 %ID/g
Biodistribution [35]: 0.52 %ID/g
Biodistribution [36]: 1.94 %ID/g
SMILES: N#C[C@H](c1ccc(O)cc1)[C@@H](CCF)c1ccc(O)cc1
